A word on the inhibition: it is the drop in the measured response relative to a control, in per cent. Read a low inhibition as a response near the control. As a reminder, the logD is the decadic logarithm of the distribution of all forms, ionised or not, between an organic phase and buffer at a given pH. Low readings indicate lower lipophilicity, high ones higher lipophilicity.

The values that follow come from ChEMBL document CHEMBL4330096, “Discovery of potent and selective 5-azaindazole inhibitors of leucine-rich repeat kinase 2 (LRRK2) - Part 1” (Bioorg Med Chem Lett, 2019).

Data set [1] addresses T1, Serine/threonine-protein kinase Chk1 (Homo sapiens) (UniProt O14757).
T1 sequence (whole entry): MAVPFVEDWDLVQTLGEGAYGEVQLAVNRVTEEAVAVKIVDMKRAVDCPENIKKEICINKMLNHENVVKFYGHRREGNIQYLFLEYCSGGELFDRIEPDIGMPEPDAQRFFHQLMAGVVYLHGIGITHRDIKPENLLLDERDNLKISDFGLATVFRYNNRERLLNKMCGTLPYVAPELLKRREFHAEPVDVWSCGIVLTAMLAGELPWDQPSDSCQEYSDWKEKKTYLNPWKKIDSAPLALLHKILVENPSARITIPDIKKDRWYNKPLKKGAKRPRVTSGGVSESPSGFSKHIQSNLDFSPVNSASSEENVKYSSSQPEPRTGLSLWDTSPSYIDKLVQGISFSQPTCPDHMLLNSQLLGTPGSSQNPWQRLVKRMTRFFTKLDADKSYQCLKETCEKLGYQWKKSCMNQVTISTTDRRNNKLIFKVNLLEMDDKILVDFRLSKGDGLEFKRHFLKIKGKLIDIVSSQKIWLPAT
Nature of the data set: Inhibition of CHK1 (unknown origin) at 1 uM relative to control. The gist of the method: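 Single-point screen of each compound against a panel of 59 protein kinases, at 1 or 10 μM. The panel data are also summarised as a rescaled geometric mean selectivity score.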

The target in data set [2] is T2, MAP kinase-activated protein kinase 5 (Homo sapiens) (UniProt Q8IW41).
T2 sequence (whole entry): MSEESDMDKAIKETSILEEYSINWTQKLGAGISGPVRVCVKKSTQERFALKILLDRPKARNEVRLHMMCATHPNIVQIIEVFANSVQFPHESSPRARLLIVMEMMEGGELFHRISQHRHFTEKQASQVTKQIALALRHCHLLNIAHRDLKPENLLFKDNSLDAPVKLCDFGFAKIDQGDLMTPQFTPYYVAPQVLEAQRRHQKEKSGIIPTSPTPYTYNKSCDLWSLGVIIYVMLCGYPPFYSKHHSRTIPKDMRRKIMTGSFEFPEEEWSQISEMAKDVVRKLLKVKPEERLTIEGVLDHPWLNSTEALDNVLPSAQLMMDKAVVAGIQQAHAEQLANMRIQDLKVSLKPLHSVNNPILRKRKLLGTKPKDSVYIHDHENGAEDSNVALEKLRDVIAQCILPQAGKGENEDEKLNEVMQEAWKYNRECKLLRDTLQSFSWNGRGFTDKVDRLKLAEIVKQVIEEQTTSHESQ
Nature of the data set: Inhibition of PRAK (unknown origin) at 1 uM relative to control. A digest of the protocol:
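Single-concentration screen of each compound against a 59-protein-kinase panel, run at 10 µM or 1 µM. Activity relative to control is shown as a heat map across the panel.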

Data set [3] in a line: Ratio of drug level in mouse brain to plasma. The settings on record: read-out: BPR. A digest of the protocol: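 Mice; ratio based on total (not unbound) compound concentrations in brain versus plasma.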
Data set [4] in a line: Lipophilicity, log D of the compound at pH 7.4. Type of data set: physicochemical. The settings on record: buffer.

As for `CC(C)n1cc(-c2n[nH]c3ccnc(OC4CCOCC4)c23)cn1`, the figures for the inhibition in data set [1] and in data set [2] were 5% and 19%, respectively.
For `Cc1n[nH]c2ccnc(NC3CCCCC3)c12`, in data set [3], the Kp is 4.
`Cc1n[nH]c2ccnc(OC3CCCCC3)c12` gave a logD in data set [4] of over 4.
On to `c1cc(-c2n[nH]c3ccnc(OC4CCOCC4)c23)cc(N2CCOCC2)n1`, for which the inhibition in data set [1] is 0%; in data set [2] it was 4%.
